High-throughput results as filed in PubChem BioAssay.
This is a sample that favours compounds with a hit; in the whole collection about 2.6% have one here.
esBAF inh = Bmi1 luciferase reporter increase in mESCs, primary screen, esBAF inhibitor project, mouse ES cells, Bmi1 luciferase knock-in, single point; 24 h; 100% = twice the neutral-well signal; reporter increase, % at 12.5 µM; 2% of 350,000 active; AID 602393, 2012; in the data active = activation above about 40%; inconclusive = no clear call, values can overlap the other calls;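 also: 0% = median of the plate's neutral control wells and 100% = double that signal; a rise in the Bmi1 reporter signal indicates esBAF inhibition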
Vif imaging = HIV Vif self-association inhibitors, primary screen, imaging, HEK293T, single point; HEK293T cells, Vif self-association by quenched fluorescence, 24 h; inhibition, % at 7.49 µM; 0.35% of 340,000 active; in the data active = inhibition above about 50%, passing the limit was not always enough; inconclusive = no clear call, values can overlap the other calls; inactive = below about 31%
XiGFP reactiv = activators of inactive X chromosome reactivation, primary screen, imaging, XiGFP fibroblasts, GFP high-content imaging, set 2. 0.055% of 360,000 active. activation, % at 7.58 µM. AID 743238, 2013. XiGFP mouse fibroblasts, % GFP-positive cells imaging, 3 d; cells co-treated with 5-aza-dC sensitizer; scaled so ellipticine positive control = 100%;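 active = mean normalized replicate activation at least 10% and every replicate at or above 10%; inconclusive = only one of the two criteria met; inactive = mean below 10% and not all replicates reach 10%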;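 also: 0% = median of on-plate neutral control wells and 100% = ellipticine 6 µM median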
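Material: XiGFP fibroblasts, SV40-immortalized; Buffer or medium: DMEM containing 5-aza-dC; Compound dosing: single point; Times: 3 days compound exposure.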
Wnt act = Wnt/beta-catenin pathway activators, primary screen, cell-based, plate reader, single point; Wnt/beta-catenin reporter cell assay, activator; activation, % at 9.35 µM; 1.2% of 300,000 active; AID 743398, 2014; in the data active = activation above about 30%, passing the limit was not always enough; inconclusive = no clear call, values can overlap the other calls;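 also: 0% = neutral control wells and 100% = positive control wells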
MITF act = activators of MITF-driven TRPM1 promoter reporter, primary screen, cell-based, SK-MEL-5, luciferase, single point | 0.75% of 300,000 active | activation, % at 12.5 µM | SK-MEL-5 TRPM1-promoter luciferase, 24 h; % of positive control, neutral wells = 0;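 active = mean activation of at least 80% with every replicate also reaching 80%; inconclusive = mean reaches 80% but some replicate falls short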;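 also: 0% = neutral control wells and 100% = parthenolide positive control wells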
Active calls of the source: *; i = inactive; ? = inconclusive; nt = no result shown.

SMILES	esBAF inh	Vif imaging	XiGFP reactiv	Wnt act	MITF act
COC(=O)C1CCN(C(=O)c2oc3c(Cl)cc(C)cc3c2C)CC1	25.9	-6.2	0.2	47.0*	45.0
Cc1ccc(/C(N)=N/OC(=O)CSc2ccccc2)cc1	nt	-2.5	0.0	?	-5.4
CN1c2cccc3cccc(c23)N(C)C1(C)C	-4.7	1.2	nt	-9.5	-0.8
C[C@@H]1CCCCO[C@@H](CN(C)Cc2ccncc2)[C@H](C)CN([C@H](C)CO)C(=O)c2cc(NC(=O)CCCN(C)C)ccc2O1	-4.3	nt	-1.1	nt	nt
Cc1nc(C)c(-c2csc(Nc3ccc(F)cc3)n2)s1	nt	-8.0	0.0	33.7*	36.4
CCSc1nnc(NC(=O)C(C)(C)C)s1	51.3*	-2.8	nt	20.2	50.0
CCn1c(C)cs/c1=N\S(=O)(=O)c1ccccc1	-4.2	-7.3	0.7	-1.4	-0.7
CCN1C(=S)SC(=O)C1=C1C=C(C)OC(C)=C1	nt	nt	nt	nt	90.7*
CCC(=O)Nc1c(C(=O)Nc2ccc3c(c2)OCCO3)oc2ccccc12	nt	-7.2	0.1	36.4*	97.5*
COC(=O)C1CCCCN1C(=O)c1ccc2oc(Cc3ccccc3)nc2c1 (stereo not drawn)	?	-3.7	0.0	22.7	107.9*
COc1ccccc1C(=O)Nc1nnc(-c2ccccc2)s1	46.9*	3.4	0.1	8.4	nt
N#C/C(=C\c1ccccc1O)C(=O)Nc1cccnc1	40.9	-7.8	-0.2	35.7*	93.9*
C=CCNC(=O)c1ccc2c3n(nc2c1)-c1ccc(Cl)cc1CO3	53.0*	i	-0.1	43.8*	89.6*
COC(=O)c1ccc2[nH]c(C)cc(=O)c2c1	2.7	-3.8	nt	0.4	-6.0
CCOc1ccc2oc(C(=O)Nc3cc(C)ccn3)c(C)c2c1	5.9	-6.0	0.0	42.0*	?
O=C(CN1CCOCC1)N[C@@H]1CC[C@@H](CCNC(=O)C2CCCC2)O[C@H]1CO	-9.2	nt	0.2	nt	nt
COc1ccccc1N1CCN(c2ccc3ccccc3n2)CC1	-6.8	-5.9	0.0	22.8	108.3*
O=c1cc(CO)oc2ccccc12	-2.7	-14.5	0.0	1.8	-2.8
Nc1cc2c(cc1Br)-c1ccccc1C2=NO	62.6*	-19.6	0.0	33.5*	15.7
C=CCN1C(=O)/C(=C/c2ccc(-c3ccc(F)cc3)o2)SC1=S	4.5	82.3*	0.1	0.4	29.1
COc1ccc(NC(=O)Nc2cc(C)ccc2OC)cc1	19.8	-0.4	nt	nt	17.3
Cc1ccc2cc(CCNC(=O)c3cccs3)c(=O)[nH]c2c1C	59.0*	-9.3	0.2	19.4	nt
c1coc(C2Nc3ccccc3-c3nc4ccccc4n32)c1 (stereo not drawn)	46.0*	-7.5	nt	19.9	63.2
COc1ccccc1Cc1nc(-c2cccnc2)no1	nt	9.6	0.1	38.4*	nt
CCOc1ccc(Nc2oc(-c3ccc(Cl)cc3)nc2C#N)cc1	66.8*	3.2	nt	?	nt
SMILES	esBAF inh	Vif imaging	XiGFP reactiv	Wnt act	MITF act
COc1ccc(NC(=O)Nc2ccc3c(c2)C(=O)N([C@H](C)CO)C[C@H](C)[C@@H](CN(C)C(=O)CCCN(C)C)OCCCC[C@H](C)O3)cc1	0.0	nt	0.1	nt	nt
CCCn1c(/C=C/c2ccccc2)nc2ccccc21	18.2	-7.1	nt	nt	16.9
COc1ccc2c3c(n(C)c2c1)[C@H](CO)N(CC1CC1)CC31CCN(C(C)=O)CC1	nt	nt	0.1	nt	nt
CNC[C@H]1Oc2ccc(N)cc2C(=O)N(C)C[C@H]1C	nt	nt	0.0	nt	nt
COc1ccc(CN(C)C[C@@H]2Oc3ccc(NC(=O)C4CCCCC4)cc3C(=O)N([C@@H](C)CO)C[C@H]2C)cc1	-2.4	nt	-0.4	nt	nt
COc1ccccc1-c1ccc(C2[C@H]3CNC[C@@H]2N3C(=O)Nc2ccccc2Cl)cc1 (stereo partly drawn)	nt	nt	0.2	nt	nt
Cc1ccccc1-c1cc(-c2ccccc2O)n[nH]1	-28.7	nt	nt	54.6*	26.1
C=CCNc1ncnc2c1ncn2C1OC(CO)C(O)C1O (stereo not drawn)	-0.4	60.4*	nt	nt	-7.1
